Source: PubChem BioAssay
Beta apoptosis – beta cell apoptosis inhibition. INS-1E cytokine-induced death, ATP luminescence, 48 h; percent of positive-control rescue, neutral wells zero. protection from apoptosis, % (concentration not given with the values). 300,000 compounds, 0.8% hits;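 active = Every replicate reaches about 75%, or at least half do and their mean reaches it too, limit read from the data; inconclusive = At least half of replicates reach the limit but their mean does not; inactive = Under half of replicates reach the limit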;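 also: 0% = cytokine-treated negative control wells and 100% = positive control rescue; higher means more ATP so stronger rescue from cytokine killing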
SKKanGAS inh – SKKanGAS growth inhibition; S. pyogenes SKKanGAS, kanamycin growth, BacTiter-Glo, 6 h; inhibition, % at 7.5 µM; 300,000 compounds, 1.3% hits; AID 1662;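 active = mean replicate score, as percent of positive control median, at least 50; inconclusive = mean below 50 but one replicate at or above 50; inactive = mean and every replicate below 50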;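 also: strain carries kanamycin resistance gene driven by streptokinase promoter and grows in 40 µg/ml kanamycin; loss of luminescence reflects streptokinase promoter inhibition or plain growth inhibition; 0% = median of DMSO wells and 100% = positive control at its reference dose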
Calb FLC – affects C. albicans growth with fluconazole; C. albicans CaCi-2 (fluconazole-resistant clinical isolate) + fluconazole, Alamar Blue growth, 48 h; 300,000 compounds, 0.57% hits; growth inhibition, % (test concentration not listed); AID 1979;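 active = growth inhibition above about 58% in most replicates, limit read from the data, passing the limit was not always enough; inconclusive = exactly half the replicates above a set limit; inactive = most replicates below a set limit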;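 also: all wells also contain fluconazole at 8 µg/ml as a sub-toxic cotreatment; 0% = median of DMSO wells and 100% = median of geldanamycin control wells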
CSC inhib – cancer stem cell inhibition | AID 2717 | inhibition, % at 7.5 µM | cancer stem cell-like cells viability, luminescence | 300,000 compounds, 1.1% hits; in the data active = inhibition above about 75%; inconclusive = no clear call, values can overlap the other calls; tested in HMLE shEcad cells
Mdm2 MdmX PPI – human Mdm2/MdmX binding inhibition. O15151+Q00987. SaOS-2 split-luciferase Mdm2/MdmX complementation, luminescence. inhibition, % at 8 µM. 330,000 compounds, 3% hits. AID 485346;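 active = inhibition of at least 50% at 8 µM in the primary screen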
Target sequence (O15151 whole entry, looked up): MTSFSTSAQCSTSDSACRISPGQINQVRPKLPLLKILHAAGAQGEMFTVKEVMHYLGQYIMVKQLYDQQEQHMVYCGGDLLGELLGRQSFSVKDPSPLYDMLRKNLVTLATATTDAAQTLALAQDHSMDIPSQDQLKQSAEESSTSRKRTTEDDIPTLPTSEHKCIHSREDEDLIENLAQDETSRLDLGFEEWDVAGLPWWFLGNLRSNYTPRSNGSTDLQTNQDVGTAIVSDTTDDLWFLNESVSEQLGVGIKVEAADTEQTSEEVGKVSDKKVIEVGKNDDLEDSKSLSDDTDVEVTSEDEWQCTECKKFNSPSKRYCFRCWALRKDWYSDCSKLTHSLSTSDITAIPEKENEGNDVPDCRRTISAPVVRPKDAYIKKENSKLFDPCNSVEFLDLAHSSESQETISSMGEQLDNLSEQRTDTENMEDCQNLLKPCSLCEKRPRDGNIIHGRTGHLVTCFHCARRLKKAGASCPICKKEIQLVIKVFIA
Target sequence (Q00987 whole entry, looked up): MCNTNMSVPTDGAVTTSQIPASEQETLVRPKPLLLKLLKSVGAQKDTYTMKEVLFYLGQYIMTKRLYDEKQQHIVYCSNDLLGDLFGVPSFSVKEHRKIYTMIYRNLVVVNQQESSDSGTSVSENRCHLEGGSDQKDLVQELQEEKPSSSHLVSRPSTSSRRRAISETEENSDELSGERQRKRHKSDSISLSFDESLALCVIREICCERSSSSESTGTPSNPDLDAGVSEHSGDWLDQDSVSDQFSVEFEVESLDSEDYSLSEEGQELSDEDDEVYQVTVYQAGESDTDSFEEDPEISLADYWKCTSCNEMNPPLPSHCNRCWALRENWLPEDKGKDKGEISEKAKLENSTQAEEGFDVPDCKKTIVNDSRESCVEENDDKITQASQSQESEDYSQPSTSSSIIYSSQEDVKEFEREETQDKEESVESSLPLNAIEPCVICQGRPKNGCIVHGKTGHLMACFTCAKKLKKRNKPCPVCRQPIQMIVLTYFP
T cruzi inh – blocks replication of Trypanosoma cruzi; T. cruzi beta-gal in NIH3T3, luminescence, 90 h; inhibition, % (test concentration not listed); 300,000 compounds, 1.4% hits;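 active = mean inhibition across valid replicates above about 55%, limit read from the data; inconclusive = mean below that limit but half or more replicates reach it; inactive = mean below it, under half of replicates reach it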;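 also: signal also drops with host cell toxicity which is not excluded here; 0% = plate median of DMSO wells and 100% = zero luminescence signal; higher percent means less beta-gal luminescence so fewer parasites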
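Material: NIH/3T3 host cells with β-galactosidase reporter T. cruzi; Input: 5,000 host fibroblasts per well; Medium: DMEM, 2% fetal bovine serum; Compound: 50 nL DMSO compound solution per well; Schedule: 3 h host attachment, then at least 90 h co-culture; Detection: luminescent β-galactosidase signal after 60 min lysis.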
* = called active by the depositor; ? = inconclusive; / = no result given. An excerpt weighted towards active compounds, which were near 5.7% of everything screened.

SMILES	Beta apoptosis	SKKanGAS inh	Calb FLC	CSC inhib	Mdm2 MdmX PPI	T cruzi inh
COc1ccccc1C(=O)Nc1ccc(C(=O)Nc2ccccc2C(=O)O)cc1	-1	50*	26	-4	33	-3
O=C(COC(=O)Cc1cccc(C(F)(F)F)c1)Nc1ccc2c(c1)OCCO2	4	-5	?	-4	16	-1
O=C(CSc1cccc[n+]1[O-])CSc1cccc[n+]1[O-]	/	17	73*	7	12	67*
COc1ccc(Cc2n[nH]c(=S)n2NC(=O)Nc2ccc(Cl)c(Cl)c2)cc1	10	65*	-3	40	-13	5
Cc1ccc(S(=O)(=O)N(C)c2ccc3c(ncn3C)c2[N+](=O)[O-])cc1	-1	-1	0	16	-3	4
Cc1ccc2nc(Nc3nc(C)cc(-c4ccccc4)n3)[nH]c(=O)c2c1	22	86*	9	3	38	41
Cn1c(=O)[nH]c(=O)c2c1nc(N/N=C/c1ccncc1)n2Cc1ccc(F)cc1	3	-9	-2	-30	27	-28
COc1ccc(NC(=O)NC(C)c2ccccc2)cc1 (configuration not stated)	-3	/	100*	-18	2	/
COc1ccc(C)cc1NC(=O)CNC(C)C(=O)Nc1ccc(C(C)=O)cc1 (configuration not stated)	-3	5	0	-23	1	1
O=C(CSc1nc2[nH]ncc2c(=O)n1-c1ccc(Cl)c(Cl)c1)NCc1ccccc1Cl	3	16	30	-9	26	58*
O=C(Nc1cccc(-c2csc(Nc3cccc(C(F)(F)F)c3)n2)c1)c1ccccc1	16	93*	4	130*	43	32
Cc1nn(CC(N)=O)c(=O)c2ccccc12	6	2	1	-5	12	58*
COc1ccc(C(CCNCc2ccc(N(C)C)cc2)C(C)C)cc1 (configuration not stated)	37	5	-22	19	49	24
CCCCCOc1ccc(/C=C/c2c([N+](=O)[O-])c(=O)n(C)c(=O)n2C)cc1	11	60*	-10	32	43	49
Cc1ccc(C)c(N2CCN(C(=O)CCCOc3cc(=O)n(C)c4ccccc34)CC2)c1	94*	6	15	-14	6	26
CCN(CC)S(=O)(=O)N1CCC(C(=O)NCc2ccco2)CC1	-4	-5	-4	-6	-12	-1
CS/C(=N\S(=O)(=O)c1cccs1)Nc1ccc(F)c(Cl)c1	4	9	95*	0	6	-11
CC1CC(C)CN(c2ncnc3c2cnn3-c2ccc(Cl)cc2)C1 (configuration not stated)	/	27	1	73	43	21
CN(C)CCCN(C(=O)c1ccc2c(c1)CCCC2)c1nc2c(F)cccc2s1	9	5	3	18	-36	58*
COc1cc(N=Nc2ccc3ccccc3c2)ccc1O	-5	-6	25	93*	-131	-22
Cc1nc2sccn2c(=O)c1CCN1CCC(=C(c2ccc(F)cc2)c2ccc(F)cc2)CC1	-2	-1	/	79*	37	41
CC(=O)N1CCc2cc(S(=O)(=O)NCCCN3CCC(C)CC3)ccc21	-3	-2	-1	-2	9	11
Cc1cc(Cl)ccc1OCC(=O)N1CCCCC1	2	4	-3	22	-19	-1
c1ccc(CNCCC(Cc2ccccc2)c2ccco2)cc1 (configuration not stated)	-11	1	-12	31	19	2
COc1cccc(NC(=O)NCc2ccccc2Cl)c1	-1	0	0	4	-9	-1
O=S(=O)(Nc1cccc(S(=O)(=O)N2CCCC2)c1)c1cccs1	-7	/	/	-8	-6	/
O=C(OCCOc1cccc(Cl)c1)c1cc(S(=O)(=O)N2CCCCC2)ccc1N1CCOCC1	72	2	-1	24	12	65*
O=C(Oc1c(Cl)cc(Cl)c2cccnc12)c1cccc([N+](=O)[O-])c1	65	88*	104*	177*	50	27
NC(=S)n1[nH]c(-c2ccc([N+](=O)[O-])cc2)c(N=Nc2cccc([N+](=O)[O-])c2)c1=O	/	-35	100*	/	/	-23
O=C(Oc1ccc(Cl)c2cccnc12)c1ccco1	1	87*	-4	2	23	-11
